The assay has as its system LL 47 lung fibroblast viability, ATP luminescence. Kind of assay: LL 47 lung fibroblast growth inhibition, concentration-response, selectivity test for endothelial growth inhibitor program, cellular, luminescent ATP readout (AID 821). The method, boiled down: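 Test system: human lung fibroblasts, LL 47 line / Amount: 1,150 cells/well / Schedule: 72 h compound treatment at 37 °C after overnight attachment / Technique: CellTiter-Glo luminescence readout of viable cells / Measure: percent viability relative to untreated wells, EC50 via 4-parameter fit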

Activity calls are given as the source filed them.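 How the source made its calls: active means compounds whose fitted half-maximal concentration for reducing fibroblast viability is 100 µM or lower; inactive means the rest.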

For orientation: EC50 means the concentration at which the effect is half-maximal. Regarding `COc1cc2nc(N3CCN(C(=O)c4ccco4)CC3)nc(N)c2cc1OC`, the concentration giving a half-maximal response (EC50) was 8.04 µM.

Take `O=S(=O)(c1ccc2c(c1)nc(COc1ccc(Cl)cc1)n2CC1CCCO1)N1CCOCC1` (stereo unspecified): the EC50 is 8.4 µM.

On to `COC(=O)/C=C1\C(=O)N(c2nc3ccccc3s2)C(=S)N1c1ccc(F)cc1`, for which the EC50 was 17.8 µM.

On to `COc1cc(C(=O)Oc2c(CN3CCOCC3)cc(Cl)c3cccnc23)cc(OC)c1OC`, for which the 50% effective concentration (EC50) was 4.05 µM.

For the molecule `CCOC(=O)c1cnc(-n2nc(C)cc2C)nc1NCCc1ccccc1`, the concentration for a half-maximal effect (EC50) is 14.2 µM.

Take `C=CCn1c(SCC(=O)c2c(N)n(CCC)c(=O)n(C)c2=O)nc2sc(CC)cc2c1=O`: the half-maximal effective concentration (EC50) is 15.3 µM.

In the case of `Cc1ccccc1-c1nc(CN2CCC(C(=O)NCCCN3CC(C)CC(C)C3)CC2)c(C)o1` (stereo unspecified), the EC50 was 10.6 µM.

`CCOC(=O)c1cnc(-n2nc(C)cc2C)nc1Nc1ccc(N(C)C)cc1`: the EC50 was 14.6 µM.

As for `CCOc1ccccc1-n1c(CN2CCN(C(=O)c3ccco3)CC2)nc2ccccc2c1=O`, the EC50 was 5.7 µM.

For the molecule `CCOC(=O)/C=C/S(=O)(=O)c1ccc(NC(C)=O)cc1`, the EC50 is 6.96 µM.

Regarding `CC(=O)C(C(C)=O)c1c(Cl)c(O)c(O)c2c(C(=O)c3ccccc3)coc12`, the half-maximal effective concentration (EC50) was 14.5 µM.

With `Oc1c(CN2CCN(c3ccccn3)CC2)cc(Cl)c2cccnc12`, the concentration for a half-maximal effect (EC50) was 5.46 µM.

Take `O=C(CSc1cccc2cccnc12)N1CCCC1`: the EC50 was 12.7 µM.

Take `CC1=NOC(=O)/C1=C/c1ccc(-c2ccc(Cl)cc2)o1`: the EC50 is 13.9 µM.

In the case of `COc1cc(NC(=O)Nc2cccc(Cl)c2)c(OC)cc1NC(=O)CN1CCCCC1`, the 50% effective concentration (EC50) was 20.3 µM.

In the case of `CCN(CC)CCn1c2ccccc2c2cnc(N)c(C#N)c21`, the concentration giving a half-maximal response (EC50) is 9.65 µM.

Turning to `COc1cc(C(C[N+](=O)[O-])c2c(-c3ccccc3)cc3ccccn23)cc(OC)c1OC` (stereo unspecified), the concentration giving a half-maximal response (EC50) was 18.7 µM.

Take `O=C(c1ccc(F)cc1)C(CN1CCOCC1)c1ccccc1` (stereo unspecified): the concentration for a half-maximal effect (EC50) was 6.42 µM.

In the case of `OCc1ccc(O)c2ncccc12`, the half-maximal effective concentration (EC50) is 9.4 µM.

Regarding `COc1cc(NC(=O)c2cccs2)c(C(=O)OCC(=O)NCc2ccccc2)cc1OC`, the EC50 was 20.6 µM.

As for `CC(=O)SC(C[N+](=O)[O-])c1cn(C(C)=O)c2ccccc12` (stereo unspecified), the EC50 is 11.7 µM.

In the case of `c1ccc(-c2nc(N3CCCCCC3)c3ccccc3n2)nc1`, the EC50 was 1.73 µM.

Turning to `CN1CCN(S(=O)(=O)c2ccc(NC(=O)Nc3cccc(Cl)c3)cc2)CC1`, the EC50 was 16.5 µM.

Regarding `CCOc1cccc(-n2nnnc2-c2ccc(OC)cc2)c1`, the EC50 is 19.9 µM.

On to `Cn1c2ccccc2c(=O)c2c(=O)n(C3CCCCC3)c(-c3cccs3)nc21`, for which the EC50 was 14.2 µM.

Consider `O=C(Nc1cccnc1)c1ccc(Br)s1`, for which the concentration giving a half-maximal response (EC50) is 13.1 µM.

On to `COC(=O)CS(=O)(=O)c1nnc([C@H](Cc2ccccc2)NC(=O)OC(C)(C)C)o1`, for which the EC50 was 7.97 µM.

On to `CC1=CC(C)(C)Nc2ccc(OC(=O)c3cccnc3)cc21`, for which the half-maximal effective concentration (EC50) is 7.47 µM.

As to `CC(C)c1nnc(NC(=O)CCS(=O)(=O)c2nc(-c3cccs3)cc(C(F)(F)F)n2)s1`, the EC50 is 12.8 µM.

Turning to `CCn1c(SCC(=O)Nc2cc(C)on2)nc2sc3c(c2c1=O)CCCC3`, the EC50 was > 10 µM (inactive).

As for `CCc1[nH]nc2c1C(c1ccc(Br)s1)C(C#N)=C(N)O2` (stereo unspecified), the EC50 is 13.6 µM.

As for `COC(=O)Nc1ccc(S(=O)(=O)N2c3ccccc3CCC2C)cc1` (stereo unspecified), the EC50 was 12.5 µM.

In the case of `CS(=O)(=O)c1nc(-c2cccs2)cc(C(F)(F)F)n1`, the EC50 is 7.32 µM.

With `O=C1Nc2ccccc2/C1=C/C(=O)c1cccs1`, the EC50 is 6.78 µM.

Regarding `COc1ccc(-n2nnnc2S(=O)(=O)CC(=O)N2CCCCC2)cc1`, the EC50 was 6.12 µM.

Take `COc1ccc(S(=O)(=O)Nc2ccc(O)c3ccccc23)cc1`: the 50% effective concentration (EC50) is 13.1 µM.

As for `COc1cccc2sc(Nc3nc(C)c(C(C)=O)s3)nc12`, the EC50 is 5.54 µM.

In the case of `O=[N+]([O-])c1ccc(Sc2cccc3cccnc23)c([N+](=O)[O-])c1`, the EC50 was 5.03 µM.

`CCOC(=O)c1sc2nc(C(C)C)c3c(c2c1N)CC(C)(C)OC3`: the concentration for a half-maximal effect (EC50) was 12.4 µM.

For `Cc1ccc(-c2nn3c(C)nnc3s2)cc1NC(=O)c1ccc(-c2cccc(Cl)c2)o1`, the half-maximal effective concentration (EC50) is 13.1 µM.

On to `CCOC(=O)c1c(NC(=O)CSc2nc(C)cc(C)c2C#N)sc(C(C)=O)c1C`, for which the EC50 is 13.5 µM.

The record behind these values is PubChem BioAssay AID821 (SRMLSC, 2007).
